Results taken from ChEMBL document CHEMBL4373711, “Development of 3,5-Dinitrophenyl-Containing 1,2,4-Triazoles and Their Trifluoromethyl Analogues as Highly Efficient Antitubercular Agents Inhibiting Decaprenylphosphoryl-β-d-ribofuranose 2'-Oxidase” (J Med Chem, 2019).
In brackets after ≈: the same amount, converted by molar mass. Activity calls are given as the source filed them. The calls are words filed in the database; no cut-off is given here.

How the values were obtained:
[1] = test system: Serratia marcescens; experiment: Antibacterial activity against Serratia marcescens at highest concentration measured after 24 to 48 hrs by alamar blue dye based broth microdilution assay; assay type: functional, organism-based
[2] = test system: Staphylococcus epidermidis; experiment: Antibacterial activity against Staphylococcus epidermidis at highest concentration measured after 24 to 48 hrs by alamar blue dye based broth microdilution assay; assay type: functional, organism-based
[3] = test system: Aspergillus flavus; experiment: Antifungal activity against Aspergillus flavus CCM 8363 at highest concentration measured after 24 to 48 hrs by alamar blue dye based broth microdilution assay; assay type: functional, organism-based
[4] = test system: Candida albicans; experiment: Antifungal activity against Candida albicans ATCC 24433 CCM 8320 at highest concentration measured after 24 to 48 hrs by alamar blue dye based broth microdilution assay; assay type: functional, organism-based
[5] = test system: Aspergillus fumigatus; experiment: Antifungal activity against Aspergillus fumigatus ATCC 204305 at highest concentration measured after 24 to 48 hrs by alamar blue dye based broth microdilution assay; assay type: functional, organism-based
[6] = test system: Pseudomonas aeruginosa; experiment: Antibacterial activity against Pseudomonas aeruginosa ATCC 27853 CCM 3955 at highest concentration measured after 24 to 48 hrs by alamar blue dye based broth microdilution assay; assay type: functional, organism-based
[7] = test system: Pichia kudriavzevii; experiment: Antifungal activity against Candida krusei ATCC 6258 CCM8271 at highest concentration measured after 24 to 48 hrs by alamar blue dye based broth microdilution assay; assay type: functional, organism-based
[8] = test system: Mycobacterium kansasii; experiment: Antimycobacterial activity against Mycobacterium kansasii 6509/96 after 21 days; assay type: functional; settings: 6509/96, 504 h
Summary of the method: (§1)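 Microdilution in Šula's semisynthetic medium; compounds in DMSO at 32–0.03 µM. Inoculum from 1.0 McFarland suspension diluted 10-4. […] Isoniazid and rifampicin as reference drugs.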

[9] = test system: Klebsiella pneumoniae; experiment: Antibacterial activity against Klebsiella pneumoniae at highest concentration measured after 24 to 48 hrs by alamar blue dye based broth microdilution assay; assay type: functional, organism-based
[10] = test system: Escherichia coli; experiment: Antibacterial activity against Escherichia coli ATCC 25922 CCM 3954 at highest concentration measured after 24 to 48 hrs by alamar blue dye based broth microdilution assay; assay type: functional, organism-based
[11] = test system: Staphylococcus aureus; experiment: Antibacterial activity against Staphylococcus aureus subsp. aureus ATCC 29213 CCM 4223 at highest concentration measured after 24 to 48 hrs by alamar blue dye based broth microdilution assay; assay type: functional, organism-based
[12] = test system: Mycobacterium avium; experiment: Antimycobacterial activity against Mycobacterium avium CNCTC My 330/88 after 21 days; assay type: functional; settings: CNCTC My 330/88, 504 h
Summary of the method: (§2)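 M. avium was tested by microdilution in Šula's semisynthetic medium, with compounds dissolved in DMSO and serially diluted from 1000 down to 1. Inoculum was a 1.0 McFarland suspension diluted 10-5. Plates were incubated at 37 °C and read at 14 and 21 days. […] Isoniazid and rifampicin served as standards.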

[13] = test system: Mycobacterium kansasii; experiment: Antimycobacterial activity against Mycobacterium kansasii CNCTC My 235/80 after 21 days; assay type: functional; settings: CNCTC My 235/80, 504 h; summary of the method: as §1
[14] = test system: Mycobacterium kansasii; experiment: Antimycobacterial activity against Mycobacterium kansasii 6509/96 after 14 days; assay type: functional; settings: 6509/96, 336 h; summary of the method: as §1
[15] = test system: Mycobacterium kansasii; experiment: Antimycobacterial activity against Mycobacterium kansasii 6509/96 after 7 days; assay type: functional; settings: 6509/96, 168 h; summary of the method: as §1
[16] = test system: Enterococcus faecalis; experiment: Antibacterial activity against Enterococcus faecalis ATCC 29212 CCM 4224 at highest concentration measured after 24 to 48 hrs by alamar blue dye based broth microdilution assay; assay type: functional, organism-based
[17] = test system: Mycobacterium tuberculosis; experiment: Antimycobacterial activity against Mycobacterium tuberculosis H37Rv CNCTC My 331/88 after 21 days; assay type: functional; settings: H37Rv CNCTC My 331/88, 504 h
Summary of the method: (§3)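 M. tuberculosis strains (H37Rv and clinical MDR/XDR isolates) tested by microdilution in Šula's semisynthetic medium. Compounds were dissolved in DMSO and tested at 32 to 0.03 µM in twofold steps. Inoculum was a 1.0 McFarland suspension diluted 10-3. Plates were incubated at 37 °C and read at 14 and 21 days.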

[18] = test system: Mycobacterium tuberculosis; experiment: Antimycobacterial activity against Mycobacterium tuberculosis H37Rv CNCTC My 331/88 after 14 days; assay type: functional; settings: H37Rv CNCTC My 331/88, 336 h; summary of the method: as §3
[19] = test system: Mycobacterium avium; experiment: Antimycobacterial activity against Mycobacterium avium CNCTC My 330/88 after 14 days; assay type: functional; settings: CNCTC My 330/88, 336 h; summary of the method: as §2
[20] = test system: Candida parapsilosis; experiment: Antifungal activity against Candida parapsilosis ATCC 22019 CCM 8260 at highest concentration measured after 24 to 48 hrs by alamar blue dye based broth microdilution assay; assay type: functional, organism-based
[21] = test system: Staphylococcus aureus; experiment: Antibacterial activity against methicillin-resistant Staphylococcus aureus subsp. aureus ATCC 43300 CCM 4750 at highest concentration measured after 24 to 48 hrs by alamar blue dye based broth microdilution assay; assay type: functional, organism-based
[22] = test system: Trichophyton interdigitale; experiment: Antifungal activity against Trichophyton interdigitale ATCC 9533 CCM 8377 at highest concentration measured after 72 to 120 hrs by alamar blue dye based broth microdilution assay; assay type: functional
[23] = test system: Mycobacterium kansasii; experiment: Antimycobacterial activity against Mycobacterium kansasii CNCTC My 235/80 after 14 days; assay type: functional; settings: CNCTC My 235/80, 336 h; summary of the method: as §1
[24] = test system: Candida tropicalis; experiment: Antifungal activity against Candida tropicalis ATCC 750 CCM 8264 at highest concentration measured after 24 to 48 hrs by alamar blue dye based broth microdilution assay; assay type: functional, organism-based
[25] = test system: Mycobacterium kansasii; experiment: Antimycobacterial activity against Mycobacterium kansasii CNCTC My 235/80 after 7 days; assay type: functional; settings: CNCTC My 235/80, 168 h; summary of the method: as §1
[26] = test system: Lichtheimia corymbifera; experiment: Antifungal activity against Lichtheimia corymbifera CCM 8077 at highest concentration measured after 24 to 48 hrs by alamar blue dye based broth microdilution assay; assay type: functional, organism-based

| SMILES | Activity [1] | Activity [2] | Activity [3] | Activity [4] | Activity [5] | Activity [6] | Activity [7] | MIC99 [8] | Activity [9] | Activity [10] | Activity [11] | MIC99 [12] | MIC99 [13] | MIC99 [14] | MIC99 [15] | Activity [16] | MIC99 [17] | MIC99 [18] | MIC99 [19] | Activity [20] | other results |
| --- | --- | --- | --- | --- | --- | --- | --- | --- | --- | --- | --- | --- | --- | --- | --- | --- | --- | --- | --- | --- | --- |
| CCCCCCCCCCCCn1c(SCc2cc([N+](=O)[O-])cc([N+](=O)[O-])c2)nnc1-c1ccccc1 | inactive | inactive | inactive | inactive | inactive | inactive | inactive | 4 µM (≈ 2.1 µg/mL) | inactive | inactive | inactive | 250 µM (≈ 131 µg/mL) | 4 µM (≈ 2.1 µg/mL) | 4 µM (≈ 2.1 µg/mL) | 2 µM (≈ 1.05 µg/mL) | inactive | 4 µM (≈ 2.1 µg/mL) | 2 µM (≈ 1.05 µg/mL) | 250 µM (≈ 131 µg/mL) | inactive | Activity [21]: inactive; Activity [22]: inactive; MIC99 [23]: 2 µM (≈ 1.05 µg/mL); Activity [24]: inactive; MIC99 [25]: 2 µM (≈ 1.05 µg/mL); Activity [26]: inactive |
| CCCCCCCCCCCc1nnc(SCc2cc([N+](=O)[O-])cc([N+](=O)[O-])c2)n1Cc1ccccc1 | inactive | inactive | inactive | inactive | inactive | inactive | inactive | 8 µM (≈ 4.21 µg/mL) | inactive | inactive | inactive | 250 µM (≈ 131 µg/mL) | 4 µM (≈ 2.1 µg/mL) | 4 µM (≈ 2.1 µg/mL) | 2 µM (≈ 1.05 µg/mL) | inactive | 4 µM (≈ 2.1 µg/mL) | 4 µM (≈ 2.1 µg/mL) | 250 µM (≈ 131 µg/mL) | inactive | Activity [21]: inactive; Activity [22]: inactive; MIC99 [23]: 4 µM (≈ 2.1 µg/mL); Activity [24]: inactive; MIC99 [25]: 2 µM (≈ 1.05 µg/mL); Activity [26]: inactive |
| O=[N+]([O-])c1cc(CSc2nnc(C3CCCCC3)n2Cc2ccccc2)cc([N+](=O)[O-])c1 | inactive | inactive | inactive | inactive | inactive | inactive | inactive | 4 µM (≈ 1.81 µg/mL) | inactive | inactive | inactive | 250 µM (≈ 113 µg/mL) | 4 µM (≈ 1.81 µg/mL) | 4 µM (≈ 1.81 µg/mL) | 4 µM (≈ 1.81 µg/mL) | inactive | 4 µM (≈ 1.81 µg/mL) | 2 µM (≈ 0.907 µg/mL) | 250 µM (≈ 113 µg/mL) | inactive | Activity [21]: inactive; Activity [22]: inactive; MIC99 [23]: 4 µM (≈ 1.81 µg/mL); Activity [24]: inactive; MIC99 [25]: 4 µM (≈ 1.81 µg/mL); Activity [26]: inactive |
| CCCCCCc1nnc(SCc2cc([N+](=O)[O-])cc([N+](=O)[O-])c2)n1Cc1ccccc1 | inactive | inactive | inactive | inactive | inactive | inactive | inactive | 4 µM (≈ 1.82 µg/mL) | inactive | inactive | inactive | 250 µM (≈ 114 µg/mL) | 2 µM (≈ 0.911 µg/mL) | 4 µM (≈ 1.82 µg/mL) | 2 µM (≈ 0.911 µg/mL) | inactive | 2 µM (≈ 0.911 µg/mL) | 2 µM (≈ 0.911 µg/mL) | 250 µM (≈ 114 µg/mL) | inactive | Activity [21]: inactive; Activity [22]: inactive; MIC99 [23]: 2 µM (≈ 0.911 µg/mL); Activity [24]: inactive; MIC99 [25]: 1 µM (≈ 0.456 µg/mL); Activity [26]: inactive |
| COc1ccc(-c2nnc(SCc3cc([N+](=O)[O-])cc(C(F)(F)F)c3)n2Cc2ccccc2)cc1 | inactive | inactive | inactive | inactive | inactive | inactive | inactive | > 32 µM | inactive | inactive | inactive | 250 µM (≈ 125 µg/mL) | > 32 µM | > 32 µM | > 32 µM | inactive | > 32 µM | 32 µM (≈ 16 µg/mL) | 250 µM (≈ 125 µg/mL) | inactive | Activity [21]: inactive; Activity [22]: inactive; MIC99 [23]: > 32 µM; Activity [24]: inactive; MIC99 [25]: 32 µM (≈ 16 µg/mL); Activity [26]: inactive |
